Experiment [1] deals with NHDF. As to the kind of experiment: Induction of apoptosis in human NHDF cells assessed as caspase 3/7 activation after 24 hrs Caspase-Glo 3/7 assay. Format: functional, cell-based.
Experiment [2] has as its system DU-145. In words: Cytotoxicity against human DU145 cells after 72 hrs by CellTitter-Glo luminescent cell viability assay. Format: functional, cell-based. The note with it: DU-145, 72 h.
For experiment [3], the system named is DU-145. In words: Induction of apoptosis in human DU145 cells assessed as caspase 3/7 activation after 24 hrs Caspase-Glo 3/7 assay. It counts as functional, cell-based. To be noted: du-145.
Experiment [4] addresses T1, Alpha-1D adrenergic receptor (Rattus norvegicus) (UniProt P23944).
T1 sequence (whole entry): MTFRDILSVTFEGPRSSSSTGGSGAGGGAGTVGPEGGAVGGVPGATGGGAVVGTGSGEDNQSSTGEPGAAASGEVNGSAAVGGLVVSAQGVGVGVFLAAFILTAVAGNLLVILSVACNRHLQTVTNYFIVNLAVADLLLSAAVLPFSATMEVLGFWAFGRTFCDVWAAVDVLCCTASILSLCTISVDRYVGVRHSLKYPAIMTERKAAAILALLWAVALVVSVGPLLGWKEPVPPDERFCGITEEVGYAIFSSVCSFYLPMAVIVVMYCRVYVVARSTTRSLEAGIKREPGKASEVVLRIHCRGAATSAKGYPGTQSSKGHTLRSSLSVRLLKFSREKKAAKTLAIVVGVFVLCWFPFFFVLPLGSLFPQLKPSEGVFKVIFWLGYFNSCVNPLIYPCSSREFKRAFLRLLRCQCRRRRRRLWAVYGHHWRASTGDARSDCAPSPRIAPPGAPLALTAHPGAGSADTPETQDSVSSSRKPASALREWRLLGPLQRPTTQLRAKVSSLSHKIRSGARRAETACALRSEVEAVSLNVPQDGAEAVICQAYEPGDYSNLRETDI
In words: (§1) Antagonist activity at rat Alpha-1D adrenoceptor assessed as inhibition if norepenephrine-induced contraction of thoracic aorta. Format: functional, tissue-based. The method, boiled down:
(§2)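 Isolated rat tissue contraction assay. The α1A response used vas deferens with (-)-noradrenaline as agonist, α1D used thoracic aorta with (-)-noradrenaline, and α1B used spleen with (-)-phenylephrine. pA2 values are means ± SEM over three antagonist concentrations, each tested at least four times. Where the Schild slope differed from unity, pKB was calculated by van Rossum at the lowest antagonist concentration giving log(CR−1) ≥0.5.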

For experiment [5], the system named is NHDF. In words: Cytotoxicity against human NHDF cells after 72 hrs by CellTitter-Glo luminescent cell viability assay. Format: functional, cell-based.
For experiment [6], the system named is LNCaP. As to the kind of experiment: Induction of apoptosis in human LNCAP cells assessed as caspase 3/7 activation after 24 hrs Caspase-Glo 3/7 assay. To be noted: lncap. It counts as functional, cell-based.
Experiment [7] has as its target T2, Alpha-1B adrenergic receptor (Rattus norvegicus) (UniProt P15823).
T2 sequence (whole entry): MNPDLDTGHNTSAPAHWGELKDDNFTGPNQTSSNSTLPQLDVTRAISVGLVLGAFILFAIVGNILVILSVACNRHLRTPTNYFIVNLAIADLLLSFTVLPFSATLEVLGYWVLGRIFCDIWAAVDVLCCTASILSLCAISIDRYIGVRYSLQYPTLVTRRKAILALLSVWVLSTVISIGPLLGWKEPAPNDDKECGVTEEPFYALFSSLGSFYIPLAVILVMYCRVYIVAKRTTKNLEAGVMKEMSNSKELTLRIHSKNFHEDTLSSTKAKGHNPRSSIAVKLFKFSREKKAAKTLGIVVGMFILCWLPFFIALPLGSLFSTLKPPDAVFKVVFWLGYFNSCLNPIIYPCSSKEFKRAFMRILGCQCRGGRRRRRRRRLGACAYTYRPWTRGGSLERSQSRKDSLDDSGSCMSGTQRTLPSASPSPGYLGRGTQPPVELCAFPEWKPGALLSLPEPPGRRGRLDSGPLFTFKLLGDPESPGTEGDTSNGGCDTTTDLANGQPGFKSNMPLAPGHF
As to the kind of experiment: Antagonist activity at rat Alpha-1B adrenoceptor assessed as inhibition if phenylephrine-induced contraction of spleen. Format: functional, tissue-based. The method, boiled down: as §2

Experiment [8] relates to LNCaP. In words: Cytotoxicity against human LNCAP cells after 72 hrs by CellTitter-Glo luminescent cell viability assay. Format: functional, cell-based.
In experiment [9] the test system is PC-3. In words: Antiangiogenic activity in human PC3 cells xenografted in NU/NU mouse assessed as reduction vascularization at 0.3 mg/kg by immunohistochemistry. Format: functional, organism-based. Also noted: dose 0.3 mg/kg. The method, boiled down: (§3)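 Vascularization of PC-3 flank tumors from nude mice dosed orally was assessed by immunohistochemistry with rat anti-mouse CD31 monoclonal antibody as endothelial marker. Doses were 0.3, 1 and 3 mg/kg.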

For experiment [10], the system named is PC-3. In words: Antiangiogenic activity in human PC3 cells xenografted in NU/NU mouse assessed as reduction vascularization at 3 mg/kg by immunohistochemistry. Format: functional, organism-based. Also noted: dose 3 mg/kg. The method, boiled down: as §3
In general terms: In xenograft studies the graft and the host belong to different species.

Experiment [11] deals with T3, Alpha-1D adrenergic receptor (Rattus norvegicus, UniProt P23944).
T3 sequence (P23944 whole entry): T1 sequence (whole entry)
The description is as §1. Format: functional, tissue-based. To be noted: read-out: pA2 (converted). The method, boiled down:
as §2

Experiment [12] concerns PC-3. As to the kind of experiment: Induction of apoptosis in human PC3 cells xenografted in NU/NU mouse assessed as DNA fragmentation at 0.3 to 3 mg/kg by agarose gel electrophoresis. Format: functional, organism-based. The method, boiled down:
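DNA from PC-3 subcutaneous tumors of orally treated nude mice was run on an electrophoretic gel. Apoptosis was scored as a DNA ladder pattern.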

For experiment [13], the system named is PC-3. In words: Antitumor activity against human PC3 cells xenografted in NU/NU mouse at 0.3 mg/kg, po after 21 days relative to control. It counts as functional. The method, boiled down: (§4)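 Male nude mice carried subcutaneous left-flank tumors from injected PC-3 cells. Drug was given orally once daily for 21 consecutive days. There were five groups of six mice, treated and control. Tumor growth is reported as mean ± SEM, analysed by ANOVA and Student t-test against control.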

Experiment [14] deals with PC-3. In words: Antiangiogenic activity in human PC3 cells xenografted in NU/NU mouse assessed as reduction vascularization at 1 mg/kg by immunohistochemistry. It counts as functional, organism-based. Set-up: dose 1 mg/kg. The method, boiled down: as §3
Experiment [15] relates to PC-3. As to the kind of experiment: Antitumor activity against human PC3 cells xenografted in NU/NU mouse after 21 days. It counts as functional. The method, boiled down:
as §4

Activity calls are given as the source filed them. No cut-off for these calls is given here.

Take `COc1cc2nc(N(C)CCCCCCN(C)C(=O)C3COc4ccccc4O3)nc(N)c2cc1OC` (stereo unspecified): the EC50 in the experiment on NHDF [1], with DU-145 [3] and with LNCaP [6] was 10 µM each time. The IC50 was determined as 9.25 µM in the experiment with DU-145 [2], 9.8 µM in the experiment on NHDF [5] and 4.61 µM with LNCaP [8]. Also, the results for the pKb in experiment [4] and in experiment [7] were 8.64 and 8.35, respectively.
Consider `COc1cc2nc(N3CCN(C(=O)C4COc5ccccc5O4)[C@H]4CCCC[C@H]43)nc(N)c2cc1OC` (relative stereo) [CYCLODOXAZOSIN], for which the result in the experiment with PC-3 [9], in the experiment on PC-3 [10], in the experiment with PC-3 [12] and in the experiment with PC-3 [14] was Active. Besides, the concentration for a half-maximal effect (EC50) is greater than 10 µM in the experiment on NHDF [1], 2.6 µM in the experiment on DU-145 [2], greater than 10 µM in the experiment on NHDF [5] and 1.42 µM with LNCaP [8]. For the same molecule, the results for the IC50 with DU-145 [2], with NHDF [5] and in the experiment with LNCaP [8] were 0.96 µM, 1.46 µM and 0.57 µM, respectively. Moreover, the Kb in [11] was 0.0407 µM. Moreover, the values for the Activity in the experiment with PC-3 [13] and in the experiment on PC-3 [15] were 21% and “Dose-dependent effect”, respectively. Besides, the negative-log Kb (pKb) in experiment [7] is 8.3.
As for `COc1cc2nc(N3CCN(C(=O)C4COc5ccccc5O4)[C@H]4CCCC[C@@H]43)nc(N)c2cc1OC` (relative stereo), the EC50 with NHDF [1], in the experiment on DU-145 [3] and with LNCaP [6] was 10 µM throughout. Further, the IC50 was greater than 10 µM in the experiment with DU-145 [2], greater than 10 µM in the experiment with NHDF [5] and 9.75 µM in the experiment on LNCaP [8]. Moreover, the figures for the pKb in experiment [4] and in experiment [7] were 6.88 and 7.14, respectively.

For orientation: EC50 means the concentration at which the effect is half-maximal. Usually IC50 stands for the midpoint of a concentration-inhibition curve. What is called pKb is the Kb on a negative log10 scale, so that one unit is a factor of ten.

Values taken from ChEMBL document CHEMBL1151946, “Doxazosin-related alpha1-adrenoceptor antagonists with prostate antitumor activity” (J Med Chem, 2009).
